Converted amounts (≈) assume the structure as drawn.
Experiments:
Format in all cases: functional
[1] = tested on: Bacteria; test: Geometric mean of the four MIC's of different sensitive gram negative bacteria expressed
[2] = tested on: Escherichia coli; test: Antibacterial activity against Escherichia coli (EC-14) a sensitive gram-negative bacteria
Outline: (§1)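 Agar dilution on sensitivity test agar containing serial twofold antibiotic dilutions. Overnight tryptosoy broth cultures were diluted in the same broth to about 10^6 cells/mL, and one loopful was applied with an inoculating device. Plates were incubated at 37 °C for 18-20 h. MIC was taken as the lowest concentration inhibiting visible growth, in micrograms per milliliter.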

[3] = tested on: Klebsiella pneumoniae; test: Antibacterial activity against Kleb. pneumoniae (SRL-1) a sensitive gram-negative bacteria; outline: as §1
[4] = tested on: Escherichia coli; test: Antibacterial activity against Escherichia coli (NIHJ JC-2) a sensitive gram-negative bacteria; outline: as §1
[5] = tested on: Escherichia coli; test: Antibacterial activity against Escherichia coli (H) a sensitive gram-negative bacteria; outline: as §1
[6] = tested on: Bacteria; test: Geometric mean of the four MIC's of different sensitive gram negative bacteria.

Compound	MIC [2] [µg/mL]	MIC [3] [µg/mL]	MIC [4] [µg/mL]	MIC [5] [µg/mL]	Geometric mean [1] [µM]	Geometric mean [6] [µM]
CO[C@@]1(NC(=O)Cc2ccccc2)C(=O)N2C(C(=O)[O-])=C(C)CO[C@@H]21.[Na+]	100	100	200	100		323
CO[C@@]1(NC(=O)Cc2ccccc2)C(=O)N2C(C(=O)[O-])=C(CSC)CO[C@@H]21.[Na+]	200	100	> 400	50	406	
CO[C@@]1(NC(=O)Cc2ccccc2)C(=O)N2C(C(=O)[O-])=C(CO)CO[C@@H]21.[Na+]	50	50	100	25	130	
COCC1=C(C(=O)[O-])N2C(=O)[C@](NC(=O)Cc3ccccc3)(OC)[C@H]2OC1.[Na+]	100	50	200	25	178	

Compounds with a lower MIC [2], results first:

MIC [2] [µg/mL]	MIC [3] [µg/mL]	MIC [4] [µg/mL]	MIC [5] [µg/mL]	Compound	Geometric mean [1] [µM]	Geometric mean [6] [µM]
25	25	50	12.5	CO[C@@]1(NC(=O)Cc2ccccc2)C(=O)N2C(C(=O)[O-])=C(CC#N)CO[C@@H]21.[Na+]	63.6	
0.78	3.13	3.13	0.78	CO[C@@]1(NC(=O)Cc2ccccc2)C(=O)N2C(C(=O)[O-])=C(COC(N)=O)COC21.[Na+] (stereo not given in full)	3.66	
0.39	0.39	0.78	0.1	CO[C@@]1(NC(=O)Cc2ccccc2)C(=O)N2C(C(=O)[O-])=C(CSc3nnnn3C)CO[C@@H]21.[Na+]	0.684	
3.13	1.56	3.13	0.78	CO[C@@]1(NC(=O)Cc2ccccc2)C(=O)N2C(C(=O)[O-])=C(COC(C)=O)CO[C@@H]21.[Na+]	4.36	
12.5 (≈ 29.5 µM)	12.5 (≈ 29.5 µM)	12.5 (≈ 29.5 µM)	12.5 (≈ 29.5 µM)	CO[C@@]1(NC(=O)Cc2ccccc2)C(=O)N2C(C(=O)[O-])=C(C[n+]3ccccc3)COC21 (stereo not given in full)	29.5	
